Test results taken from ChEMBL document CHEMBL1123548 (J Med Chem, 1986).

Tests used:
Adenosine receptor A1 = target: T1, Adenosine receptor A1 (Rattus norvegicus, UniProt P25099); experiment: Ability to inhibit binding of 1 nM [3H]cyclohexyladenosine to adenosine A1 receptor in rat cerebral cortical membranes; assay type: cell membranes, Membrane
T1 sequence (P25099 whole entry): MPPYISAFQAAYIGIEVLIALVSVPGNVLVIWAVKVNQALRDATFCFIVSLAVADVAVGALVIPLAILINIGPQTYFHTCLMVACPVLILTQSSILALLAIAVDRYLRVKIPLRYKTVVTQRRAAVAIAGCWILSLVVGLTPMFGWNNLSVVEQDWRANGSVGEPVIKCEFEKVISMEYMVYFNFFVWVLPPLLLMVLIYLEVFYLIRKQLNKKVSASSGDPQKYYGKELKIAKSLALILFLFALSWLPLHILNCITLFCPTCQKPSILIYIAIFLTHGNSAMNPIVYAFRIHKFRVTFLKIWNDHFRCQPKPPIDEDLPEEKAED
How it was run: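 Displacement of 1 nM N6-[3H]cyclohexyladenosine from A1 sites in rat cerebral cortical membranes by a range of xanthine concentrations. Each point was run in triplicate in at least two separate experiments. IC50 was determined and converted to Ki. Values are mean ± SEM of two to five determinations.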

Cavia porcellus = species on record: Cavia porcellus; experiment: Selectivity was expressed as the ratio is Ki of adenosine A1 receptor to that of adenosine A2 receptor
Adenosine receptor A2a = Adenosine receptor A2a (Cavia porcellus, UniProt P46616); experiment: Compound was evaluated for its ability to antagonise cyclic [3H]AMP accumulation in [3H]adenine-labeled guinea pig cerebral cortical slices.; assay type: functional
[1] = target: Adenosine receptor A1 (Rattus norvegicus) (UniProt P25099); experiment: Inactive Selectivity was expressed as the ratio is Ki of A1-[…]

Chain of Adenosine receptor A2a (P46616 whole entry): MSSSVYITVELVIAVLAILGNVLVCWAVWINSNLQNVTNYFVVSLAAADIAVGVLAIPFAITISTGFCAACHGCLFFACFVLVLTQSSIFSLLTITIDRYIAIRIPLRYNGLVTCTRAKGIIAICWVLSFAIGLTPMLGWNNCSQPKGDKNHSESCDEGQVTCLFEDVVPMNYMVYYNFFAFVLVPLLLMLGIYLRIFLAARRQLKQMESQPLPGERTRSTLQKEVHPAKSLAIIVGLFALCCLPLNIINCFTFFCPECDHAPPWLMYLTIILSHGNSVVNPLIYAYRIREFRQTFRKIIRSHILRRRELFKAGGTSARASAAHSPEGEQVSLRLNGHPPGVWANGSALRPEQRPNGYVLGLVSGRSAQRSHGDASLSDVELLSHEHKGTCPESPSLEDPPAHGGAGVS

Compound | Ki (Adenosine receptor A1) | Selectivity ratio (Cavia porcellus) | Ki (Adenosine receptor A2a) | Selectivity ratio [1]
CCCn1c(=O)c2c(ncn2C)n(C)c1=O | 38 µM | 9.5 | 5 µM | 
C=CCn1c(=O)c2c(ncn2C)n(CC=C)c1=O | 18 µM | 4.5 | 4 µM | 
C=CCn1c(=O)c2c(ncn2C)n(C)c1=O | 47 µM | 7.2 | 6.5 µM | 
CCCn1cnc2c1c(=O)n(C)c(=O)n2C | 21 µM |  | 11 µM | 1.9
Cn1c(=O)c2c(ncn2CCO)n(C)c1=O [ETOFYLLINE] | 105 µM | 0.8 | 135 µM | 
Cn1c(=O)c2c(ncn2CCCl)n(C)c1=O [7-CHLOROETHYLTHEOPHYLLINE] | 8 µM | 1.8 | 4.5 µM | 
C#CCn1cnc2c1c(=O)n(C)c(=O)n2C | 12 µM | 2.9 | 4.1 µM | 
CCCn1c(=O)n(C)c(=O)c2c1ncn2C | 24 µM | 2.7 | 9 µM | 
CC(=O)OCCn1cnc2c1c(=O)n(C)c(=O)n2C | 40 µM | 0.6 | 68 µM | 
Cn1c(=O)c2nc[nH]c2n(CCO)c1=O | 60 µM | 0.8 | 80 µM | 
C=CCn1c(=O)c2nc[nH]c2n(CC=C)c1=O | 10 µM | 2 |  | 
CCn1c(=O)c2nc[nH]c2n(C)c1=O | 15 µM | 3 | 5 µM | 
CCCn1c(=O)c2nc[nH]c2n(CCC)c1=O |  | 0.3 |  | 
Cn1c(=O)n(CCO)c(=O)c2[nH]cnc21 | 85 µM | 1.7 | 50 µM | 
C#CCn1c(=O)c2c(ncn2C)n(C)c1=O |  | 7.5 | 6 µM | 
CC(C)Cn1c(=O)n(C)c(=O)c2c1ncn2C | 19 µM | 2.7 | 7 µM | 
CCCn1cnc2c1c(=O)n(C)c(=O)n2CC(C)C | 13 µM | 1.2 | 11 µM | 
CC(C)n1c(=O)n(C)c(=O)c2[nH]cnc21 | 12 µM | 2 | 6 µM | 
CC(C)Cn1c(=O)n(C)c(=O)c2nc[nH]c21 |  | 0.9 |  | 
C=CCn1cnc2c1c(=O)n(C)c(=O)n2CC(C)C | 13 µM | 1.5 | 8.5 µM | 
C=CCn1cnc2c1c(=O)n(C)c(=O)n2C | 33 µM | 3.3 | 10 µM | 

Results, then the molecule that gave them:

Ki (Adenosine receptor A1) | Selectivity ratio (Cavia porcellus) | Ki (Adenosine receptor A2a) | Selectivity ratio [1] | Compound
1.9 µM | 2.7 | 0.7 µM |  | C=CCn1cnc2c1c(=O)n(CCC)c(=O)n2CCC
9 µM | 0.8 | 11 µM |  | CC(C)Cn1c(=O)n(C)c(=O)c2c1ncn2Cc1ccccc1
2.6 µM | 1.9 | 1.4 µM |  | CCCn1c(=O)c2c(ncn2CCC)n(CCC)c1=O
2 µM | 0.14 | 14 µM |  | O=c1c2[nH]cnc2n(Cc2ccccc2)c(=O)n1Cc1ccccc1
0.6 µM | 1.5 | 0.4 µM |  | C#CCn1cnc2c1c(=O)n(CCC)c(=O)n2CCC
1 µM | 0.7 | 1.5 µM |  | CCCn1c(=O)c2c(ncn2Cc2ccccc2)n(CCC)c1=O
3.1 µM | 1.1 | 2.8 µM |  | C#CCn1cnc2c1c(=O)n(C)c(=O)n2CC(C)C
3.3 µM | 1.1 | 3 µM |  | CCn1c(=O)c2nc[nH]c2n(CC)c1=O
0.5 µM | 0.3 |  |  | CC(C)Cn1c(=O)c2nc[nH]c2n(CC(C)C)c1=O
6 µM | 0.4 | 14 µM |  | Cn1c(=O)c2c(ncn2Cc2ccccc2)n(C)c1=O
7 µM | 5.8 | 1.2 µM |  | CCCn1c(=O)c2c(ncn2C)n(CCC)c1=O
